Tested on: L1210
Assay: Ratio of IC50 for Mycoplasma hyorhinis-infected mouse L1210 cells to IC50 for mouse L1210/0 cells after 48 hrs by cell counting
Type: functional
Conditions: not given
Summary of the method: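 Murine L1210/0 cells were compared with L1210/TK cells, selected for resistance to 5-bromo-2'-dUrd, and with L1210.Hyor cells, chronically infected with Mycoplasma hyorhinis. Cells were grown in DMEM with 10% FBS, 10 mM Hepes and 1 mM pyruvate at 37 °C and 5% CO2, then seeded at 60 000 cells/well with compound. They were Coulter-counted after 48 h. […] Mean of 2–4 experiments.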

| Structure (SMILES) | Ratio IC50 |
| --- | --- |
| CCOC(=O)[C@H](C)NP(=O)(OC[C@H]1O[C@@H](n2cc(F)c(=O)[nH]c2=O)C[C@@H]1O)Oc1ccccc1 (mixture of isomers) | 5 |
| O=C(OCc1ccccc1)[C@H](Cc1ccccc1)NP(=O)(OC[C@H]1O[C@@H](n2cc(F)c(=O)[nH]c2=O)C[C@@H]1O)Oc1cccc2ccccc12 (mixture of isomers) | 11 |
| CCCCCOC(=O)[C@H](Cc1ccccc1)NP(=O)(OC[C@H]1O[C@@H](n2cc(F)c(=O)[nH]c2=O)C[C@@H]1O)Oc1cccc2ccccc12 (mixture of isomers) | 4.67 |
| C[C@H](NP(=O)(OC[C@H]1O[C@@H](n2cc(F)c(=O)[nH]c2=O)C[C@@H]1O)Oc1cccc2ccccc12)C(=O)OC1Cc2ccccc2C1 (mixture of isomers) | 1.08 |
| CCCCCOC(=O)[C@H](CCSC)NP(=O)(OC[C@H]1O[C@@H](n2cc(F)c(=O)[nH]c2=O)C[C@@H]1O)Oc1ccccc1 (mixture of isomers) | 3.2 |
| CCCCCOC(=O)[C@H](CC(C)C)NP(=O)(OC[C@H]1O[C@@H](n2cc(F)c(=O)[nH]c2=O)C[C@@H]1O)Oc1cccc2ccccc12 (mixture of isomers) | 1.13 |

Tested on: L1210
Assay: Cytostatic activity against Mycoplasma hyorhinis-infected mouse L1210 cells after 48 hrs by cell counting
Type: functional, cell-based
Conditions: L1210, 48 h
Summary of the method: (§1)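 Suspension leukemia cells in DMEM with 10% FBS, 10 mM Hepes and 1 mM sodium pyruvate at 37 °C under 5% CO2. Seeded at 60 000 cells/well with graded compound levels. Grown 48 h (L1210) or 72 h (CEM), then counted by Coulter counter. Mean ± SD of two to four independent experiments.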

| IC50 [nM] | Structure (SMILES) |
| --- | --- |
| 140 | CCCCCOC(=O)[C@H](Cc1ccccc1)NP(=O)(OC[C@H]1O[C@@H](n2cc(F)c(=O)[nH]c2=O)C[C@@H]1O)Oc1cccc2ccccc12 (mixture of isomers) |
| 42 | C[C@H](NP(=O)(OC[C@H]1O[C@@H](n2cc(F)c(=O)[nH]c2=O)C[C@@H]1O)Oc1cccc2ccccc12)C(=O)OC1Cc2ccccc2C1 (mixture of isomers) |
| 410 | CCCCCOC(=O)[C@H](CCSC)NP(=O)(OC[C@H]1O[C@@H](n2cc(F)c(=O)[nH]c2=O)C[C@@H]1O)Oc1ccccc1 (mixture of isomers) |
| 35 | CCCCCOC(=O)[C@H](CC(C)C)NP(=O)(OC[C@H]1O[C@@H](n2cc(F)c(=O)[nH]c2=O)C[C@@H]1O)Oc1cccc2ccccc12 (mixture of isomers) |

| Structure (SMILES) | IC50 [nM] |
| --- | --- |
| CCOC(=O)[C@H](C)NP(=O)(OC[C@H]1O[C@@H](n2cc(F)c(=O)[nH]c2=O)C[C@@H]1O)Oc1ccccc1 (mixture of isomers) | 540 |
| O=C(OCc1ccccc1)[C@H](Cc1ccccc1)NP(=O)(OC[C@H]1O[C@@H](n2cc(F)c(=O)[nH]c2=O)C[C@@H]1O)Oc1cccc2ccccc12 (mixture of isomers) | 230 |

Tested on: HeLa
Assay: Cytostatic activity against human HeLa cells […] by cell counting
Type: functional, cell-based
Conditions: not given

| IC50 [nM] | Structure (SMILES) |
| --- | --- |
| 40 | CCCCCOC(=O)[C@H](Cc1ccccc1)NP(=O)(OC[C@H]1O[C@@H](n2cc(F)c(=O)[nH]c2=O)C[C@@H]1O)Oc1cccc2ccccc12 (mixture of isomers) |
| 100 | C[C@H](NP(=O)(OC[C@H]1O[C@@H](n2cc(F)c(=O)[nH]c2=O)C[C@@H]1O)Oc1cccc2ccccc12)C(=O)OC1Cc2ccccc2C1 (mixture of isomers) |
| 150 | CCCCCOC(=O)[C@H](CCSC)NP(=O)(OC[C@H]1O[C@@H](n2cc(F)c(=O)[nH]c2=O)C[C@@H]1O)Oc1ccccc1 (mixture of isomers) |
| 39 | CCCCCOC(=O)[C@H](CC(C)C)NP(=O)(OC[C@H]1O[C@@H](n2cc(F)c(=O)[nH]c2=O)C[C@@H]1O)Oc1cccc2ccccc12 (mixture of isomers) |

| Structure (SMILES) | IC50 [nM] |
| --- | --- |
| CCOC(=O)[C@H](C)NP(=O)(OC[C@H]1O[C@@H](n2cc(F)c(=O)[nH]c2=O)C[C@@H]1O)Oc1ccccc1 (mixture of isomers) | 480 |
| O=C(OCc1ccccc1)[C@H](Cc1ccccc1)NP(=O)(OC[C@H]1O[C@@H](n2cc(F)c(=O)[nH]c2=O)C[C@@H]1O)Oc1cccc2ccccc12 (mixture of isomers) | 160 |

Tested on: HeLa
Assay: Cytostatic activity against thymidine-kinase deficient human HeLa cells […]
Type: functional, cell-based
Conditions: not given

| IC50 [µM] | Structure (SMILES) |
| --- | --- |
| 6.6 | CCCCCOC(=O)[C@H](Cc1ccccc1)NP(=O)(OC[C@H]1O[C@@H](n2cc(F)c(=O)[nH]c2=O)C[C@@H]1O)Oc1cccc2ccccc12 (mixture of isomers) |
| 7.1 | C[C@H](NP(=O)(OC[C@H]1O[C@@H](n2cc(F)c(=O)[nH]c2=O)C[C@@H]1O)Oc1cccc2ccccc12)C(=O)OC1Cc2ccccc2C1 (mixture of isomers) |
| 7.1 | CCCCCOC(=O)[C@H](CCSC)NP(=O)(OC[C@H]1O[C@@H](n2cc(F)c(=O)[nH]c2=O)C[C@@H]1O)Oc1ccccc1 (mixture of isomers) |
| 7.5 | CCCCCOC(=O)[C@H](CC(C)C)NP(=O)(OC[C@H]1O[C@@H](n2cc(F)c(=O)[nH]c2=O)C[C@@H]1O)Oc1cccc2ccccc12 (mixture of isomers) |

| Structure (SMILES) | IC50 [µM] |
| --- | --- |
| CCOC(=O)[C@H](C)NP(=O)(OC[C@H]1O[C@@H](n2cc(F)c(=O)[nH]c2=O)C[C@@H]1O)Oc1ccccc1 (mixture of isomers) | 9.8 |
| O=C(OCc1ccccc1)[C@H](Cc1ccccc1)NP(=O)(OC[C@H]1O[C@@H](n2cc(F)c(=O)[nH]c2=O)C[C@@H]1O)Oc1cccc2ccccc12 (mixture of isomers) | 6.8 |

Tested on: CCRF-CEM
Assay: Cytostatic activity against thymidine-kinase deficient human CEM cells after 72 hrs by cell counting
Type: functional, cell-based
Conditions: not given
Summary of the method: as §1

| IC50 [µM] | Structure (SMILES) |
| --- | --- |
| 8.3 | CCCCCOC(=O)[C@H](Cc1ccccc1)NP(=O)(OC[C@H]1O[C@@H](n2cc(F)c(=O)[nH]c2=O)C[C@@H]1O)Oc1cccc2ccccc12 (mixture of isomers) |
| 1 | C[C@H](NP(=O)(OC[C@H]1O[C@@H](n2cc(F)c(=O)[nH]c2=O)C[C@@H]1O)Oc1cccc2ccccc12)C(=O)OC1Cc2ccccc2C1 (mixture of isomers) |
| 13 | CCCCCOC(=O)[C@H](CCSC)NP(=O)(OC[C@H]1O[C@@H](n2cc(F)c(=O)[nH]c2=O)C[C@@H]1O)Oc1ccccc1 (mixture of isomers) |
| 15 | CCCCCOC(=O)[C@H](CC(C)C)NP(=O)(OC[C@H]1O[C@@H](n2cc(F)c(=O)[nH]c2=O)C[C@@H]1O)Oc1cccc2ccccc12 (mixture of isomers) |

| Structure (SMILES) | IC50 [µM] |
| --- | --- |
| CCOC(=O)[C@H](C)NP(=O)(OC[C@H]1O[C@@H](n2cc(F)c(=O)[nH]c2=O)C[C@@H]1O)Oc1ccccc1 (mixture of isomers) | 14 |
| O=C(OCc1ccccc1)[C@H](Cc1ccccc1)NP(=O)(OC[C@H]1O[C@@H](n2cc(F)c(=O)[nH]c2=O)C[C@@H]1O)Oc1cccc2ccccc12 (mixture of isomers) | 7.2 |

Tested on: CCRF-CEM
Assay: Cytostatic activity against human CEM/0 cells after 72 hrs by cell counting
Type: functional, cell-based
Conditions: not given
Summary of the method: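 Suspension leukemia cells in DMEM with 10% FBS, 10 mM Hepes and 1 mM sodium pyruvate at 37 °C under 5% CO2. Seeded at 60 000 cells/well with graded compound levels. Grown 48 h (L1210) or 72 h (CEM), then counted by Coulter counter. […] Mean ± SD of two to four independent experiments.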

| IC50 [nM] | Structure (SMILES) |
| --- | --- |
| 100 | CCCCCOC(=O)[C@H](Cc1ccccc1)NP(=O)(OC[C@H]1O[C@@H](n2cc(F)c(=O)[nH]c2=O)C[C@@H]1O)Oc1cccc2ccccc12 (mixture of isomers) |
| 79 | C[C@H](NP(=O)(OC[C@H]1O[C@@H](n2cc(F)c(=O)[nH]c2=O)C[C@@H]1O)Oc1cccc2ccccc12)C(=O)OC1Cc2ccccc2C1 (mixture of isomers) |
| 350 | CCCCCOC(=O)[C@H](CCSC)NP(=O)(OC[C@H]1O[C@@H](n2cc(F)c(=O)[nH]c2=O)C[C@@H]1O)Oc1ccccc1 (mixture of isomers) |
| 71 | CCCCCOC(=O)[C@H](CC(C)C)NP(=O)(OC[C@H]1O[C@@H](n2cc(F)c(=O)[nH]c2=O)C[C@@H]1O)Oc1cccc2ccccc12 (mixture of isomers) |

| Structure (SMILES) | IC50 [nM] |
| --- | --- |
| CCOC(=O)[C@H](C)NP(=O)(OC[C@H]1O[C@@H](n2cc(F)c(=O)[nH]c2=O)C[C@@H]1O)Oc1ccccc1 (mixture of isomers) | 920 |
| O=C(OCc1ccccc1)[C@H](Cc1ccccc1)NP(=O)(OC[C@H]1O[C@@H](n2cc(F)c(=O)[nH]c2=O)C[C@@H]1O)Oc1cccc2ccccc12 (mixture of isomers) | 100 |

Tested on: not listed separately
Assay: Cytostatic activity against mouse L1210/0 cells after 48 hrs by cell counting
Type: functional, cell-based
Conditions: L1210/0, 48 h
Summary of the method: as §1

| IC50 [nM] | Structure (SMILES) |
| --- | --- |
| 30 | CCCCCOC(=O)[C@H](Cc1ccccc1)NP(=O)(OC[C@H]1O[C@@H](n2cc(F)c(=O)[nH]c2=O)C[C@@H]1O)Oc1cccc2ccccc12 (mixture of isomers) |
| 39 | C[C@H](NP(=O)(OC[C@H]1O[C@@H](n2cc(F)c(=O)[nH]c2=O)C[C@@H]1O)Oc1cccc2ccccc12)C(=O)OC1Cc2ccccc2C1 (mixture of isomers) |
| 130 | CCCCCOC(=O)[C@H](CCSC)NP(=O)(OC[C@H]1O[C@@H](n2cc(F)c(=O)[nH]c2=O)C[C@@H]1O)Oc1ccccc1 (mixture of isomers) |
| 31 | CCCCCOC(=O)[C@H](CC(C)C)NP(=O)(OC[C@H]1O[C@@H](n2cc(F)c(=O)[nH]c2=O)C[C@@H]1O)Oc1cccc2ccccc12 (mixture of isomers) |

| Structure (SMILES) | IC50 [nM] |
| --- | --- |
| CCOC(=O)[C@H](C)NP(=O)(OC[C@H]1O[C@@H](n2cc(F)c(=O)[nH]c2=O)C[C@@H]1O)Oc1ccccc1 (mixture of isomers) | 110 |
| O=C(OCc1ccccc1)[C@H](Cc1ccccc1)NP(=O)(OC[C@H]1O[C@@H](n2cc(F)c(=O)[nH]c2=O)C[C@@H]1O)Oc1cccc2ccccc12 (mixture of isomers) | 21 |

Tested on: L1210
Assay: Cytostatic activity against thymidine-kinase deficient mouse L1210 cells after 48 hrs by cell counting
Type: functional, cell-based
Conditions: L1210, 48 h
Summary of the method: as §1

| IC50 [nM] | Structure (SMILES) |
| --- | --- |
| 2900 | CCCCCOC(=O)[C@H](Cc1ccccc1)NP(=O)(OC[C@H]1O[C@@H](n2cc(F)c(=O)[nH]c2=O)C[C@@H]1O)Oc1cccc2ccccc12 (mixture of isomers) |
| 40000 | C[C@H](NP(=O)(OC[C@H]1O[C@@H](n2cc(F)c(=O)[nH]c2=O)C[C@@H]1O)Oc1cccc2ccccc12)C(=O)OC1Cc2ccccc2C1 (mixture of isomers) |
| 2200 | CCCCCOC(=O)[C@H](CCSC)NP(=O)(OC[C@H]1O[C@@H](n2cc(F)c(=O)[nH]c2=O)C[C@@H]1O)Oc1ccccc1 (mixture of isomers) |
| 1200 | CCCCCOC(=O)[C@H](CC(C)C)NP(=O)(OC[C@H]1O[C@@H](n2cc(F)c(=O)[nH]c2=O)C[C@@H]1O)Oc1cccc2ccccc12 (mixture of isomers) |

| Structure (SMILES) | IC50 [nM] |
| --- | --- |
| CCOC(=O)[C@H](C)NP(=O)(OC[C@H]1O[C@@H](n2cc(F)c(=O)[nH]c2=O)C[C@@H]1O)Oc1ccccc1 (mixture of isomers) | 940 |
| O=C(OCc1ccccc1)[C@H](Cc1ccccc1)NP(=O)(OC[C@H]1O[C@@H](n2cc(F)c(=O)[nH]c2=O)C[C@@H]1O)Oc1cccc2ccccc12 (mixture of isomers) | 5600 |

Reference: ChEMBL document CHEMBL2177092, “Phosphoramidate ProTides of the anticancer agent FUDR successfully deliver the preformed bioactive monophosphate in cells and confer advantage over the parent nucleoside” (J Med Chem, 2011)
